From ChEMBL document CHEMBL5136958, “The development of HEC-866 and its analogues for the treatment of idiopathic pulmonary fibrosis” (RSC Med Chem, 2021)
pIC50: −log10 of the molar value. Calls of active or inactive are those of the source. The rule behind the calls is not given here.

Columns and labels:
HFL1 [1] = experiment: Antiproliferative activity against human HFL1 cells assessed as reduction in cell proliferation measured after 24 hrs by CCK-8 assay; assay type: functional, cell-based; settings: HFL1, 24 h
Method in brief: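 Human fetal lung fibroblasts (HFL-1); growth inhibition quantified with CCK-8; IC50 averaged from 3 experiments, each in duplicate.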

[2] = Cmax in Sprague-Dawley rat model of bleomycin-induced pulmonary fibrosis at 5 mg/kg, po by LC-MS/MS analysis; assay type: ADME, organism-based; set-up: dose 5 mg/kg, route po; settings: in vivo
Method in brief: (§1)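 Male Sprague-Dawley rats with induced pulmonary fibrosis; single i.v. (2.0 mg kg⁻¹) or p.o. (5.0 mg kg⁻¹) administration. Plasma samples stored at −70 °C; the supernatant was analysed by LC-MS/MS for PK parameters.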

[3] = AUC(infinity) in Sprague-Dawley rat model of bleomycin-induced pulmonary fibrosis at 1 mg/kg, iv by LC-MS/MS analysis; assay type: ADME, organism-based; set-up: time infinity, dose 1 mg/kg, route iv; settings: in vivo
[4] = AUClast in Sprague-Dawley rat model of bleomycin-induced pulmonary fibrosis at 1 mg/kg, iv by LC-MS/MS analysis; assay type: ADME, organism-based; set-up: time 0 - last, dose 1 mg/kg, route iv; settings: in vivo
[5] = Clearance in Sprague-Dawley rat model of bleomycin-induced pulmonary fibrosis at 1 mg/kg, iv by LC-MS/MS analysis; assay type: ADME, organism-based; settings: in vivo
[6] = Tmax in Sprague-Dawley rat model of bleomycin-induced pulmonary fibrosis at 5 mg/kg, po by LC-MS/MS analysis; assay type: ADME, organism-based; settings: in vivo
Method in brief: (§2)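 Male Sprague-Dawley rats with induced pulmonary fibrosis were dosed 2.0 mg kg⁻¹ i.v. or 5.0 mg kg⁻¹ p.o. Plasma was stored at -70 °C, and the supernatant was analysed by LC-MS/MS.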

[7] = AUClast in Sprague-Dawley rat model of bleomycin-induced pulmonary fibrosis at 5 mg/kg, po by LC-MS/MS analysis; assay type: ADME, organism-based; set-up: time 0 - last, dose 5 mg/kg, route po; settings: in vivo; method in brief: as §1
[8] = AUC(infinity) in Sprague-Dawley rat model of bleomycin-induced pulmonary fibrosis at 5 mg/kg, po by LC-MS/MS analysis; assay type: ADME, organism-based; set-up: time infinity, dose 5 mg/kg, route po; settings: in vivo; method in brief: as §1
[9] = Half life in Sprague-Dawley rat model of bleomycin-induced pulmonary fibrosis at 1 mg/kg, iv by LC-MS/MS analysis; assay type: ADME, organism-based; settings: in vivo
[10] = Half life in Sprague-Dawley rat model of bleomycin-induced pulmonary fibrosis at 5 mg/kg, po by LC-MS/MS analysis; assay type: ADME, organism-based; settings: in vivo; method in brief: as §1
[11] = Oral bioavailability in Sprague-Dawley rat model of bleomycin-induced pulmonary fibrosis at 5 mg/kg by LC-MS/MS analysis; assay type: ADME, organism-based; settings: in vivo; method in brief: as §2
[12] = AUClast in Sprague-Dawley rat model of bleomycin-induced pulmonary fibrosis at 2 mg/kg, iv by LC-MS/MS analysis; assay type: ADME, organism-based; set-up: time 0 - last, dose 2 mg/kg, route iv; settings: in vivo; method in brief: as §1
[13] = Clearance in Sprague-Dawley rat model of bleomycin-induced pulmonary fibrosis at 2 mg/kg, iv by LC-MS/MS analysis; assay type: ADME, organism-based; settings: in vivo; method in brief: as §1
[14] = AUC(infinity) in Sprague-Dawley rat model of bleomycin-induced pulmonary fibrosis at 2 mg/kg, iv by LC-MS/MS analysis; assay type: ADME, organism-based; set-up: time infinity, dose 2 mg/kg, route iv; settings: in vivo; method in brief: as §1
[15] = Half life in Sprague-Dawley rat model of bleomycin-induced pulmonary fibrosis at 2 mg/kg, iv by LC-MS/MS analysis; assay type: ADME, organism-based; settings: in vivo; method in brief: as §1
Rattus norvegicus = experiment: Antifibrotic activity against bleomycin-induced pulmonary fibrosis in Sprague-Dawley rat assessed as reduction in lung histopathological changes at 100 mg/kg, po administered daily for 1 to 14 days starting from post bleomycin stimulation by H and E staining based assay; assay type: functional, organism-based; settings: time 1-14 day
Method in brief: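 Bleomycin-induced lung fibrosis in SD rats; oral dosing daily from day 1 for 14 days; saline for sham and bleomycin groups; comparator 100 mg kg⁻¹ d, test doses 2 and 6 mg kg⁻¹ d; lung pathology assessed by HE histology.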

HFL1 [16] = experiment: Antifibrotic activity in TGF-beta1-induced HFL1 cell injury assessed as down regulation of collagen 1 mRNA expression at 3 mM measured after 24 hrs by RT-PCR analysis; assay type: functional, cell-based; settings: Homo sapiens
Method in brief: (§3)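 TGF-β1-induced HFL-1 cells treated 24 h (test range 0.625–10 μM; comparator 3 mM); collagen 1 and collagen 3 mRNA measured by RT-PCR; mean of n = 3.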

[17] = AUC(infinity) in Sprague-Dawley rat model of bleomycin-induced pulmonary fibrosis at 10 mg/kg, po by LC-MS/MS analysis; assay type: ADME, organism-based; set-up: time infinity, dose 10 mg/kg, route po; settings: in vivo
[18] = Tmax in Sprague-Dawley rat model of bleomycin-induced pulmonary fibrosis at 10 mg/kg, po by LC-MS/MS analysis; assay type: ADME, organism-based; settings: in vivo
[19] = Cmax in Sprague-Dawley rat model of bleomycin-induced pulmonary fibrosis at 10 mg/kg, po by LC-MS/MS analysis; assay type: ADME, organism-based; set-up: dose 10 mg/kg, route po; settings: in vivo
[20] = Oral bioavailability in Sprague-Dawley rat model of bleomycin-induced pulmonary fibrosis at 10 mg/kg by LC-MS/MS analysis; assay type: ADME, organism-based; settings: in vivo
HFL1 [21] = experiment: Antifibrotic activity in TGF-beta1-induced HFL1 cell injury assessed as alpha-SMA expression at 3 mM measured after 48 hrs by Western blot analysis (reference value: 100%); assay type: functional, Homo sapiens
Method in brief: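 HFL-1 cells stimulated with TGF-β1; α-SMA protein detected by Western blot with anti-α-SMA antibody, normalised to tubulin; mean of n = 3.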

[22] = Cmax in Sprague-Dawley rat model of bleomycin-induced pulmonary fibrosis at 2 mg/kg, iv by LC-MS/MS analysis; assay type: ADME, organism-based; set-up: dose 2 mg/kg, route iv; settings: in vivo; method in brief: as §1
[23] = AUClast in Sprague-Dawley rat model of bleomycin-induced pulmonary fibrosis at 10 mg/kg, po by LC-MS/MS analysis; assay type: ADME, organism-based; set-up: time 0 - last, dose 10 mg/kg, route po; settings: in vivo
HFL1 [24] = experiment: Antifibrotic activity in TGF-beta1-induced HFL1 cell injury assessed as down regulation of collagen 3 mRNA expression at 3 mM measured after 24 hrs by RT-PCR analysis; assay type: functional, cell-based; settings: Homo sapiens; method in brief: as §3
[25] = Half life in Sprague-Dawley rat model of bleomycin-induced pulmonary fibrosis at 10 mg/kg, po by LC-MS/MS analysis; assay type: ADME, organism-based; settings: in vivo

## Cc1cc(=O)n(-c2ccc(N3CCOCC3)c(F)c2)c(C)n1
HFL1 [1]
  pIC50: 2.18
[2]
  Cmax: 4720 ng/mL
[3]
  AUC(0-inf): 7290 ng·h/mL
[4]
  AUC(0-t): 7130 ng·h/mL
[5]
  clearance: 1.67 mL/min/kg
[6]
  Tmax: 0.5 h
[7]
  AUC(0-t): 32600 ng·h/mL
[8]
  AUC(0-inf): 33500 ng·h/mL
[9]
  half-life: 4.3 h
[10]
  half-life: 4.3 h
[11]
  bioavailability: 92%

## Cc1cc(=O)n(-c2ccc(N3CCC(COc4cccc(F)c4)CC3)c(Cl)c2)c(C)n1
HFL1 [1]
  pIC50: 4.30
[12]
  AUC(0-t): 1450 ng·h/mL
[7]
  AUC(0-t): 1550 ng·h/mL
[8]
  AUC(0-inf): 3410 ng·h/mL
[13]
  clearance: 10.8 mL/min/kg
[10]
  half-life: 5.26 h
[14]
  AUC(0-inf): 3260 ng·h/mL
[15]
  half-life: 6.73 h

## Cc1ccc(=O)n(-c2ccccc2)c1 [PIRFENIDONE]
HFL1 [1]
  pIC50: 2.04
Rattus norvegicus
  Activity: Active
HFL1 [16]
  Activity: Active
[12]
  AUC(0-t): 649 ng·h/mL
[17]
  AUC(0-inf): 3460 ng·h/mL
[18]
  Tmax: 0.3 h
[13]
  clearance: 53.3 mL/min/kg
[19]
  Cmax: 5070 ng/mL
[20]
  bioavailability: 107%
[14]
  AUC(0-inf): 650 ng·h/mL
HFL1 [21]
  Activity: 83.71%
[22]
  Cmax: 1010 ng/mL
[23]
  AUC(0-t): 3460 ng·h/mL
HFL1 [24]
  Activity: Active
[15]
  half-life: 0.4 h
[25]
  half-life: 0.4 h

## Cc1cc(=O)n(-c2cnc(N3CCC(Cc4cccc(F)c4)CC3)c(Cl)c2)c(C)n1
HFL1 [1]
  pIC50: 4.22

## Cc1cc(=O)n(-c2ccc(N3CCC(Nc4cccc(C(F)(F)F)c4)CC3)c(Cl)c2)c(C)n1
HFL1 [1]
  pIC50: 4.22

## Cc1cccc(CC2CCN(c3ccc(-n4c(C)nc(C)cc4=O)cc3F)CC2)c1
HFL1 [1]
  pIC50: 4.00

## Cc1cc(=O)n(-c2ccc(N3CCC(Cc4ccc(F)cc4)CC3)c(F)c2)c(C)n1
HFL1 [1]
  pIC50: 3.96

## Cc1cc(=O)n(-c2ccc(N3CCC(Cc4cccc(C(F)(F)F)c4)CC3)c(Cl)c2)c(C)n1
HFL1 [1]
  pIC50: 4.22
[12]
  AUC(0-t): 2460 ng·h/mL
[7]
  AUC(0-t): 5180 ng·h/mL
[8]
  AUC(0-inf): 7080 ng·h/mL
[13]
  clearance: 10.3 mL/min/kg
[10]
  half-life: 11.8 h
[14]
  AUC(0-inf): 3220 ng·h/mL
[15]
  half-life: 13.5 h

## Cc1cc(=O)n(-c2ccc(N3CCC(Cc4cccc5cccnc45)CC3)c(Cl)c2)c(C)n1
HFL1 [1]
  pIC50: 3.92

## Cc1cc(=O)n(-c2ccc(N3CCC(Cc4cccc(F)c4)CC3)cn2)c(C)n1
HFL1 [1]
  pIC50: 3.89

## Cc1cc(=O)n(-c2ccc(N3CCC(Cc4cccc5ccccc45)CC3)c(F)c2)c(C)n1
HFL1 [1]
  pIC50: 4.22
[12]
  AUC(0-t): 1110 ng·h/mL
[7]
  AUC(0-t): 1560 ng·h/mL
[8]
  AUC(0-inf): 1600 ng·h/mL
[13]
  clearance: 29.8 mL/min/kg
[10]
  half-life: 5.21 h
[14]
  AUC(0-inf): 1130 ng·h/mL
[15]
  half-life: 5.27 h

## Cc1cc(=O)n(-c2cnc(N3CCC(Oc4cccc(F)c4)CC3)c(Cl)c2)c(C)n1
HFL1 [1]
  pIC50: 4.15

## Cc1cc(=O)n(-c2ccc(N3CCC(Cc4ccccc4Cl)CC3)c(Cl)c2)c(C)n1
HFL1 [1]
  pIC50: 4.15

## Cc1cc(=O)n(-c2ccc(N3CCC(Cc4ccc5ccccc5c4)CC3)c(Cl)c2)c(C)n1
HFL1 [1]
  pIC50: 4.05

## Cc1cc(=O)n(-c2ccc(N3CCC(Cc4cccc(F)c4)CC3)c(Cl)c2)c(C)n1
HFL1 [1]
  pIC50: 4.22

## Cc1cc(=O)n(-c2ccc(N3CCC(Cc4cccc(F)c4)CC3)nc2)c(C)n1
HFL1 [1]
  pIC50: 3.89

## Cc1cc(=O)n(-c2ccc(N3CCC(Cc4cc(F)c(F)c(F)c4)CC3)c(Cl)c2)c(C)n1
HFL1 [1]
  pIC50: 4.22
[12]
  AUC(0-t): 2190 ng·h/mL
[7]
  AUC(0-t): 5690 ng·h/mL
[8]
  AUC(0-inf): 6360 ng·h/mL
[13]
  clearance: 13.8 mL/min/kg
[10]
  half-life: 8.41 h
[14]
  AUC(0-inf): 2400 ng·h/mL
[15]
  half-life: 8.2 h

## C=CCc1ccccc1OC1CCN(c2ccc(-n3c(C)nc(C)cc3=O)cc2Cl)CC1
HFL1 [1]
  pIC50: 4.15

## Cc1cc(=O)n(-c2ccc(N3CCC(Cc4ccccc4-c4ccccc4)CC3)c(Cl)c2)c(C)n1
HFL1 [1]
  pIC50: 4.15

## Cc1cc(=O)n(-c2ccc(N3CCC(Cc4cccc(Cl)c4)CC3)c(Cl)c2)c(C)n1
HFL1 [1]
  pIC50: 4.30
[12]
  AUC(0-t): 898 ng·h/mL
[7]
  AUC(0-t): 1750 ng·h/mL
[8]
  AUC(0-inf): 2030 ng·h/mL
[13]
  clearance: 15.8 mL/min/kg
[10]
  half-life: 9.6 h
[14]
  AUC(0-inf): 1060 ng·h/mL
[15]
  half-life: 10.9 h

## Cc1cc(=O)n(-c2ccc(N3CCC(Oc4cccc(F)c4)CC3)c(F)c2)c(C)n1
HFL1 [1]
  pIC50: 3.96
